Reference: paper PMC5073817 (ACS chemical neuroscience, 2016)
Entries after “also recorded” stand apart in the source; their conditions may differ. Read-outs that look alike come from different tables or passages of the source. Marks after values point to notes of the source that are not given here.

Key:
6-OHDA lesion models = conditions: various 6-OHDA lesion models; cited from earlier work
[1] = system: unilateral 6-OHDA lesion forelimb asymmetry; test: 6-OHDA lesion-induced forelimb asymmetry; type: in vivo, rats
[2] = system: mGlu2 coexpressed with mGlu4; conditions: cited from earlier work
mGlu4 homomers = mGlu4 homomers (Rattus norvegicus, UniProt P31423); test: CODA-RET assay, mGlu4_L1/mGlu4_L2; type: cell-based; conditions: for max response (BRET) in presence of PAM: mGlu4_L1/mGlu4_L2, L-AP4; for potentiation of L-AP4 responses: mGlu4 labeled with L1 or L2
Chain of mGlu4 homomers (P31423 33-912): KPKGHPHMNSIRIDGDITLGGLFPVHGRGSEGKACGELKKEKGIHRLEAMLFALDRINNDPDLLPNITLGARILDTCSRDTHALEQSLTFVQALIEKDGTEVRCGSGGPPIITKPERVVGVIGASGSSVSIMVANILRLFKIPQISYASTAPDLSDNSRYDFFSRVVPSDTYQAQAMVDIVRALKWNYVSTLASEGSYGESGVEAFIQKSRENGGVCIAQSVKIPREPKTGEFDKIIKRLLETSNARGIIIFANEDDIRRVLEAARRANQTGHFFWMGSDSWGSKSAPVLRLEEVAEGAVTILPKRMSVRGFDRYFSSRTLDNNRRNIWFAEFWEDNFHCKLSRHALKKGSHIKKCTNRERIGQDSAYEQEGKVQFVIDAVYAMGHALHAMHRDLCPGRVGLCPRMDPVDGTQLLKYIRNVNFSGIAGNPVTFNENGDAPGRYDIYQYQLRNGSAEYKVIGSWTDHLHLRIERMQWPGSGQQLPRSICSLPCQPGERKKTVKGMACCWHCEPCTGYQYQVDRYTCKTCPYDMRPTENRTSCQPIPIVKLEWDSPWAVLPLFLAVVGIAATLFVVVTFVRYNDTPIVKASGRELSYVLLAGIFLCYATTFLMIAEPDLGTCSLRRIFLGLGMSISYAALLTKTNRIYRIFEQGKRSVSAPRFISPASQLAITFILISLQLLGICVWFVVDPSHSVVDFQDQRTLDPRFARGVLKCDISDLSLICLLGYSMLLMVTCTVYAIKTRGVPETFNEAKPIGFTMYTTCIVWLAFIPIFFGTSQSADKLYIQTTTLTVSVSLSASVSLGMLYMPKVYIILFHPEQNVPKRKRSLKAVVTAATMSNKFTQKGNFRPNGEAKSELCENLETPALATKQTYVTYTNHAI
Chain of mGlu4 homomers (P31423 33-912): as above
Outline: (§1)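 HEK-293T cells were PEI-transfected with HA-tagged rat mGlu constructs bearing luciferase fragments, plus Gαi-mVenus, Gβ1 and Gγ2. Plasmid ratios were 4:4:1:1:1 for mGlu4-L1/mGlu4-L2 homomers and 4:8:1:1:1 for mGlu4-L1/mGlu2-L2 heteromers. At 48 h, about 200 000 cells/well in PBS were stimulated 5 min at 37 °C with L-AP4 with or without increasing compound. Coelenterazine H (5 µM) was added, read 2 min later; BRET ratio = 510–540 nm over 485 nm.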

mGlu2/4 = test: Glutamate concentration-response curve shift in cells expressing mGlu2 and mGlu4; type: cell-based, rat; conditions: for effect on the glutamate CRC: cells expressing mGlu2 and mGlu4; for fold shift of glutamate CRC / glutamate pEC50 in presence of PAM: mGlu2/4 cells
mGlu4 = mGlu4 (Rattus norvegicus, UniProt P31423); test: Glutamate concentration-response curve shift in cells expressing mGlu4 alone; type: cell-based; conditions: for fold shift of glutamate CRC / glutamate pEC50 in presence of PAM: mGlu4 alone
Chain of mGlu4 (P31423 33-912): as above

mGlu2/4 heteromers = mGlu2/4 heteromers (Rattus norvegicus, UniProt P31423); test: CODA-RET assay, mGlu4_L1/mGlu2_L2; type: cell-based; conditions: for max response (BRET) in presence of PAM: L-AP4; for potentiation of L-AP4 responses: mGlu4_L1 and mGlu2_L2 coexpressed
Chain of mGlu2/4 heteromers (P31423 33-912): as above
Chain of mGlu2/4 heteromers (P31421 19-872 partner): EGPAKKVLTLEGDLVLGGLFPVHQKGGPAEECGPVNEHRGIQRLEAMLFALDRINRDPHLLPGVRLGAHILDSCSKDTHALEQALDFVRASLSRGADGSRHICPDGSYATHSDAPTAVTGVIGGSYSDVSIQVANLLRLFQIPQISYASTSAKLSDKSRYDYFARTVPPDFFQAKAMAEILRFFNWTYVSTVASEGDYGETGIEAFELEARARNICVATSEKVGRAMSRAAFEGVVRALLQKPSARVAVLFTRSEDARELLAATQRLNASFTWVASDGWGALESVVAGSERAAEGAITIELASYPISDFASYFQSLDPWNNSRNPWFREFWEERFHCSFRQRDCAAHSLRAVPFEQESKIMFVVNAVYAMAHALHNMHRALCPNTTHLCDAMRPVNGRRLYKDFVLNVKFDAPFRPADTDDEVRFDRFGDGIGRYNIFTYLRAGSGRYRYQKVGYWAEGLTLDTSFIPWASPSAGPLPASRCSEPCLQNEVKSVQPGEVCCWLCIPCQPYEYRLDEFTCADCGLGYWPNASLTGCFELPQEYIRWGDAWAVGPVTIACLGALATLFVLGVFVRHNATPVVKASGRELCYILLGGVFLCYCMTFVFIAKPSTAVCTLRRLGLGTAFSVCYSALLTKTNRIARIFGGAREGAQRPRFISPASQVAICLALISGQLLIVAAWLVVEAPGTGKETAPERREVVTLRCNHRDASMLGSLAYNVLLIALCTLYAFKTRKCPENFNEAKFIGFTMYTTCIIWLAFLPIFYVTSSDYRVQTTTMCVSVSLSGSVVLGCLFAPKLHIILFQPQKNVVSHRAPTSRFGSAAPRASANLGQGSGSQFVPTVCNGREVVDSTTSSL
Outline: as §1

[3] = cited from earlier work
human mGlu4 = human mGlu4 (Homo sapiens, UniProt Q14833); test: Gqi5-mediated calcium mobilization assay, human mGlu4/Gqi5/CHO cells; type: cell-based; conditions: absence of glutamate
Chain of human mGlu4 (Q14833 33-912): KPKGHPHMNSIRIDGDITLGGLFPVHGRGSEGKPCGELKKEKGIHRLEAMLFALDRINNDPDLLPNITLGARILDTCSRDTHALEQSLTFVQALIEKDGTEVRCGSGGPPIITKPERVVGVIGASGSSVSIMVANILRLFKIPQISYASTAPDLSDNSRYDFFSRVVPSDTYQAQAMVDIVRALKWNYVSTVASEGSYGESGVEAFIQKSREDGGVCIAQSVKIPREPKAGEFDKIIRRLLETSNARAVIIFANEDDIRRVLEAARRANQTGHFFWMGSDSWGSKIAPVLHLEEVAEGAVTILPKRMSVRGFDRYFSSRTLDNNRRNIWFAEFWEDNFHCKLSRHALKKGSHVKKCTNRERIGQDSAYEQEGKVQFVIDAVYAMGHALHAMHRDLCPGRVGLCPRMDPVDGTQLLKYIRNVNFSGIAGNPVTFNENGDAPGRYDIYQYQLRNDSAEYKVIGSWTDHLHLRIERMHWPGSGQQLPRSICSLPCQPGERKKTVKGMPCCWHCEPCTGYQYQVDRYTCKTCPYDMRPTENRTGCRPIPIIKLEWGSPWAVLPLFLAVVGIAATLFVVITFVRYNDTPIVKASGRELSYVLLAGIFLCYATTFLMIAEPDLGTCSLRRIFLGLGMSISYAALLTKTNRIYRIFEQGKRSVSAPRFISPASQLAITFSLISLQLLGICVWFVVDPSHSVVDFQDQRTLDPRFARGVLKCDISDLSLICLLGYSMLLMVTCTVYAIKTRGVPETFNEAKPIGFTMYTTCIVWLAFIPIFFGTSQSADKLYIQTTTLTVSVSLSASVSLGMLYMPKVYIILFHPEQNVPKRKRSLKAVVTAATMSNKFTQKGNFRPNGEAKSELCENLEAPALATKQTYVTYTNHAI

rat mGlu4 = rat mGlu4 (Rattus norvegicus, UniProt P31423); test: GIRK/thallium flux assay, rat mGlu4/HEK/GIRK cells; type: cell-based
Chain of rat mGlu4 (P31423 33-912): as the sequence (P31423 33-912) above
Outline: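 Polyclonal HEK/GIRK cells stably expressing rat mGlu4 (pIRESpuro3, puromycin-selected) were loaded with 330 nM final FluoZin-2 AM in HBSS/20 mM HEPES pH 7.4 for 1 h at room temperature. Thallium flux was read kinetically at room temperature. EC50 came from four-parameter logistic fits; three determinations in triplicate, mean ± SEM.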

[4] = Plasma and brain exposure time course after 30 mg/kg dose; type: in vivo; conditions: rat
[5] = system: haloperidol-induced catalepsy; test: Haloperidol-induced catalepsy; type: in vivo, Sprague–Dawley rats; conditions: oral, catalepsy assessed 30 min after dosing
[6] = system: rotarod motor performance; test: Rotarod test; type: in vivo, rats; conditions: doses up to 100 mg/kg p.o., tested 30 min later
Outline: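 Rats were pre-trained on the rotarod, then given vehicle or test compound at 10, 30, 56.6 or 100 mg/kg p.o. (10 mL/kg). Motor performance was tested 30 min after dosing.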

[7] = system: haloperidol-induced catalepsy; conditions: 56.6 mg/kg p.o.; previously demonstrated; cited from earlier work
[8] = CODA-RET, labeled mGlu2 and mGlu4 coexpressed

Compound: Cc1ccnc(Nc2nc(-c3cn[nH]c3)c(C)s2)n1 [ADX88178]
- potentiation of the effects of subthreshold doses of L-DOPA (6-OHDA lesion models): potentiate the effects of subthreshold doses of L-DOPA

Compound: N[C@@H](Cc1ccc(O)c(O)c1)C(=O)O [L-DOPA]
- reversal of forelimb asymmetry ([1]; 0.75 mg/kg alone): inactive alone
- reversal of forelimb asymmetry ([1]; 2.5 mg/kg dose): completely reversed motor deficits

Compound: NC(=O)[C@@H]1CCCC[C@@H]1C(=O)Nc1ccc(Cl)c(Cl)c1 [Lu AF21934]
- potentiation when mGlu2 and mGlu4 are coexpressed [2]: induce potentiation regardless of mGlu2 expression
- max response (BRET) in presence of PAM (mGlu4 homomers; CODA-RET): 0.050 ± 0.003
- L-AP4 pEC50 in presence of PAM (mGlu4 homomers; CODA-RET, mGlu4_L1/mGlu4_L2, mean ± SEM): 7.70 ± 0.01
- potentiation of L-AP4 responses (mGlu4 homomers): able to potentiate responses
- effect on the glutamate CRC (mGlu2/4): induced a leftward shift in the glutamate CRC
- fold shift of glutamate CRC (mGlu2/4; PAM concentration −4.5 (log)): 3.2 ± 0.07
- glutamate pEC50 in presence of PAM (mGlu2/4; PAM concentration −4.5 (log)): 6.41 ± 0.08 ^b
- fold shift of glutamate CRC (mGlu2/4; PAM concentration −5 (log)): 2.8 ± 0.07 ^c
- glutamate pEC50 in presence of PAM (mGlu2/4; PAM concentration −5 (log)): 6.36 ± 0.08 ^b
- fold shift of glutamate CRC (mGlu2/4; PAM concentration −5.5 (log)): 2.4 ± 0.13 ^c
- glutamate pEC50 in presence of PAM (mGlu2/4; PAM concentration −5.5 (log)): 6.29 ± 0.06 ^b
- fold shift of glutamate CRC (mGlu2/4; PAM concentration −6 (log)): 1.7 ± 0.04
- glutamate pEC50 in presence of PAM (mGlu2/4; PAM concentration −6 (log)): 6.13 ± 0.09 ^b
- fold shift of glutamate CRC (mGlu2/4; PAM concentration −6.5 (log)): 1.2 ± 0.05 ^c
- glutamate pEC50 in presence of PAM (mGlu2/4; PAM concentration −6.5 (log)): 6.00 ± 0.09 ^b
- fold shift of glutamate CRC (mGlu2/4; PAM concentration −7 (log)): 1.2 ± 0.07
- glutamate pEC50 in presence of PAM (mGlu2/4; PAM concentration −7 (log)): 5.99 ± 0.06
- fold shift of glutamate CRC (mGlu2/4; PAM concentration −8 (log)): 1.0 ± 0.07
- glutamate pEC50 in presence of PAM (mGlu2/4; PAM concentration −8 (log)): 5.91 ± 0.11
- fold shift of glutamate CRC (mGlu4; PAM concentration −4.5 (log)): 4.2 ± 0.42
- glutamate pEC50 in presence of PAM (mGlu4; PAM concentration −4.5 (log)): 5.43 ± 0.08 ^b
- fold shift of glutamate CRC (mGlu4; PAM concentration −5 (log)): 3.8 ± 0.21 ^c
- glutamate pEC50 in presence of PAM (mGlu4; PAM concentration −5 (log)): 5.39 ± 0.06 ^b
- fold shift of glutamate CRC (mGlu4; PAM concentration −5.5 (log)): 3.2 ± 0.28 ^c
- glutamate pEC50 in presence of PAM (mGlu4; PAM concentration −5.5 (log)): 5.32 ± 0.07 ^b
- fold shift of glutamate CRC (mGlu4; PAM concentration −6 (log)): 2.1 ± 0.17
- glutamate pEC50 in presence of PAM (mGlu4; PAM concentration −6 (log)): 5.14 ± 0.07 ^b
- fold shift of glutamate CRC (mGlu4; PAM concentration −6.5 (log)): 1.6 ± 0.09 ^c
- glutamate pEC50 in presence of PAM (mGlu4; PAM concentration −6.5 (log)): 5.00 ± 0.04 ^b
- fold shift of glutamate CRC (mGlu4; PAM concentration −7 (log)): 1.5 ± 0.12
- glutamate pEC50 in presence of PAM (mGlu4; PAM concentration −7 (log)): 4.99 ± 0.07 ^b
- fold shift of glutamate CRC (mGlu4; PAM concentration −8 (log)): 1.1 ± 0.03
- glutamate pEC50 in presence of PAM (mGlu4; PAM concentration −8 (log)): 4.85 ± 0.03
- max response (BRET) in presence of PAM (mGlu2/4 heteromers; [8]): 0.032 ± 0.004
- L-AP4 pEC50 in presence of PAM (mGlu2/4 heteromers; CODA-RET, labeled mGlu2 and mGlu4 coexpressed, mean ± SEM): 7.66 ± 0.11
- potentiation of L-AP4 responses (mGlu2/4 heteromers): able to potentiate responses
- potentiation of the effects of subthreshold doses of L-DOPA (6-OHDA lesion models): potentiate the effects of subthreshold doses of L-DOPA

Compound: O=C(Nc1cc(Cl)cc(Cl)c1)[C@H]1CCCC[C@H]1C(=O)O [VU0155041]
- potentiation when mGlu2 and mGlu4 are coexpressed [2]: induce potentiation regardless of mGlu2 expression

Compound: Fc1ccc(Nc2n[nH]c3cccnc23)cc1Cl [VU0418506, N-(3-chloro-4-fluorophenyl)-1H-pyrazolo[4,3-b]pyridin-3-amine]
- brain penetration [3]: good brain penetration
- max response (BRET) in presence of PAM (mGlu4 homomers; CODA-RET): 0.047 ± 0.0004
- potentiation of L-AP4 responses (mGlu4 homomers): able to potentiate responses
- effect on the glutamate CRC (mGlu2/4): no effect on the glutamate CRC
- glutamate pEC50 in presence of PAM (mGlu2/4; PAM concentration −5.5 (log)): 6.02 ± 0.02
- glutamate pEC50 in presence of PAM (mGlu2/4; PAM concentration −6.5 (log)): 5.89 ± 0.07
- glutamate pEC50 in presence of PAM (mGlu2/4; PAM concentration −7 (log)): 5.87 ± 0.05
- glutamate pEC50 in presence of PAM (mGlu2/4; PAM concentration −8 (log)): 5.86 ± 0.08
- potentiation of glutamate response (mGlu4; cells only expressing mGlu4): induced significant potentiation
- glutamate pEC50 in presence of PAM (mGlu4; PAM concentration −5 (log)): 5.87 ± 0.13 ^b
- glutamate pEC50 in presence of PAM (mGlu4; PAM concentration −5.5 (log)): 6.07 ± 0.21 ^b
- glutamate pEC50 in presence of PAM (mGlu4; PAM concentration −6 (log)): 5.93 ± 0.12 ^b
- glutamate pEC50 in presence of PAM (mGlu4; PAM concentration −6.5 (log)): 5.67 ± 0.14 ^b
- glutamate pEC50 in presence of PAM (mGlu4; PAM concentration −7 (log)): 5.55 ± 0.17 ^b
- glutamate pEC50 in presence of PAM (mGlu4; PAM concentration −8 (log)): 5.08 ± 0.07
- direct allosteric agonist activity (compound added alone) (human mGlu4): does not exhibit direct allosteric agonist activity; also recorded: does not elicit activity in this assay in the absence of glutamate
- EC50 (rat mGlu4): 46.6 nM
- pEC50 (PAM potency) (rat mGlu4; rat mGlu4, GIRK/thallium flux, mean ± SEM): 7.34 ± 0.04
- EC50 (rat mGlu4; read-out: EC50 (PAM potency), rat mGlu4, GIRK/thallium flux): 46 nM
- time after dosing for which sustained plasma and brain levels were observed [4]: at least 6 h
- reversal of forelimb asymmetry ([1]; 3 mg/kg VU0418506 combined with 0.75 mg/kg L-DOPA): statistically significant efficacy
- reversal of forelimb asymmetry ([1]; 3 mg/kg alone): inactive alone
- reversal of forelimb asymmetry ([1]; 10 mg/kg administered alone, assessed after 30 min): statistically significant reversals of forelimb asymmetry
- reversal of forelimb asymmetry ([1]; 30 mg/kg administered alone, assessed after 30 min): statistically significant reversals of forelimb asymmetry
- doses with significant activity in reversing catalepsy [5]: ≥ 3 mg/kg
- max response (BRET) in presence of PAM (mGlu2/4 heteromers; [8]): 0.021 ± 0.002
- potentiation of L-AP4 responses (mGlu2/4 heteromers): unable to potentiate L-AP4 responses
- impairment of rotorod performance [6]: did not observe any impairment

Compound: Cc1cc(C)n(-c2cc(NC(=O)CN3CCN(C)CC3)nc(-c3ccco3)n2)n1 [compound 23, N-(6-(3,5-dimethyl-1H–pyrazol-1-yl)-2-(furan-2-yl)-pyrimidin-4-yl)-2-(4-methylpiperazin-1-yl)acetamide]
- reversal of haloperidol-induced catalepsy (positive control) [7]: robust reversal of haloperidol-induced catalepsy
